Active and inactive are the calls of the source. The calls are words filed in the database; no cut-off is given here.

Assay [1] has as its system Rattus norvegicus. The assay can be described thus: Conditioned avoidance response (CAR) when administered perorally. In kind it is functional. The conditions noted are these: po.
Assay [2] deals with T1, Adrenergic receptor alpha-1 (Rattus norvegicus, UniProt P15823+P23944+P43140).
T1 sequence (P15823 whole entry): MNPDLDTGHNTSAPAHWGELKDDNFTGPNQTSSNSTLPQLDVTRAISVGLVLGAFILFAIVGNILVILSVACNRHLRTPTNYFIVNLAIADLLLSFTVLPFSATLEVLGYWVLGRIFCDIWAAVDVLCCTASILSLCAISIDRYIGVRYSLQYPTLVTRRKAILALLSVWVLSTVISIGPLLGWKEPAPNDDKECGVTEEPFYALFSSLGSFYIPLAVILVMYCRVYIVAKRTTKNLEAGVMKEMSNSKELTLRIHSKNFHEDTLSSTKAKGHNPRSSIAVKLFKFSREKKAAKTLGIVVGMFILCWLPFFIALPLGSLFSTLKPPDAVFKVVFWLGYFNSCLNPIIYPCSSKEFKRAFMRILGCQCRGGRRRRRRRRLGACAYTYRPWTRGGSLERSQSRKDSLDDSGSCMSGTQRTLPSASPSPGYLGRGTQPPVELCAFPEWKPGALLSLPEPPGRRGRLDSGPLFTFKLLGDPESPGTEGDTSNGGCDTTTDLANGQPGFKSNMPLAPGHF
T1 sequence (P23944 whole entry): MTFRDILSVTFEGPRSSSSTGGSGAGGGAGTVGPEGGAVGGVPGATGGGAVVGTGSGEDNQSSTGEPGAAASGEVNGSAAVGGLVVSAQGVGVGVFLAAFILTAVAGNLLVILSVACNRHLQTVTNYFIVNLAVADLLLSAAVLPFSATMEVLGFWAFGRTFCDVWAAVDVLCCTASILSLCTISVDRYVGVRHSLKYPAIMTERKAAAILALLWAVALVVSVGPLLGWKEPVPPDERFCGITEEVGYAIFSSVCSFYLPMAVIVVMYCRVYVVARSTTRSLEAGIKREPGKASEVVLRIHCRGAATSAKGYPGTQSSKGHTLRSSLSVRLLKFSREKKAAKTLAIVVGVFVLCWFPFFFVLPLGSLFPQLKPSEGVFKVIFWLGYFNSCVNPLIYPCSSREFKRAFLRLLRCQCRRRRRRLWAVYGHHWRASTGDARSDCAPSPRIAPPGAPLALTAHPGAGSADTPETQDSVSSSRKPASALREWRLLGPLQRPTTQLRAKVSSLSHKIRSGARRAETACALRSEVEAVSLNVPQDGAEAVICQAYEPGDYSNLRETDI
T1 sequence (P43140 whole entry): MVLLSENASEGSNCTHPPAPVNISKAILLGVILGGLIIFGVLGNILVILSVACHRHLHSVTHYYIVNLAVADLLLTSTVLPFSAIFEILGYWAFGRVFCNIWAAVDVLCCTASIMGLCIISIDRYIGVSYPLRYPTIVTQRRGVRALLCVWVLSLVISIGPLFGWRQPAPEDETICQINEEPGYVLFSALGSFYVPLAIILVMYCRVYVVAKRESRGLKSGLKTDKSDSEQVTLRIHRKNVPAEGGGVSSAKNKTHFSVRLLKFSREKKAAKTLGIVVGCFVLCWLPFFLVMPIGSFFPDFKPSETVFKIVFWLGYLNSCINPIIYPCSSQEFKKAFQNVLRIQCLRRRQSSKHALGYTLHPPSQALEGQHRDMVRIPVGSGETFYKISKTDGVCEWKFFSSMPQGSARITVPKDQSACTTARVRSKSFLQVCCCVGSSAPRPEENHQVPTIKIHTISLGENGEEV
Description: Ability to bind at Alpha-1 adrenergic receptor by displacing [3H]WB-4101. In kind it is protein assay.

Assay [3] addresses T2, D(2) dopamine receptor (Rattus norvegicus, UniProt P61169). The assay can be described thus: Ability to bind at dopamine receptor D2 of rat corpus striatum by displacing [3H]spiperone.
Assay [4] concerns the target T3, 5-hydroxytryptamine receptor 1A (Rattus norvegicus, UniProt P19327).
T3 sequence (P19327 whole entry): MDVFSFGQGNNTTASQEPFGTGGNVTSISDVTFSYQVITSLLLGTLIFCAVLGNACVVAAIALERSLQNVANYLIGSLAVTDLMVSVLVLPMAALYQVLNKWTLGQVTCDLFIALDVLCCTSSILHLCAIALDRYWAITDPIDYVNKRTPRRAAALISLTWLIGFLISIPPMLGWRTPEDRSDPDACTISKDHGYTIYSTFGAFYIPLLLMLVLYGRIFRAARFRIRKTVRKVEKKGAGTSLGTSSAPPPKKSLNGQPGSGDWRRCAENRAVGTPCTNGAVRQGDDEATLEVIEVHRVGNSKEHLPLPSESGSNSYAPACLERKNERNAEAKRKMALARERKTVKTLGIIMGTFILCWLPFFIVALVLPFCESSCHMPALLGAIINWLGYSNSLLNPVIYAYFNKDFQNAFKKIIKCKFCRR
The assay can be described thus: Ability to bind at 5-hydroxytryptamine 1A receptor of rat hippocampus by displacing [3H]8-OH-DPAT. Format: tissue-based. In short, it runs like this: (§1)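 Rat receptor radioligand displacement, five test-ligand concentrations used to calculate IC50, each assay in duplicate. Some compounds determined four times (in duplicate), with mean IC50 reported.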

Assay [5] deals with T1, Adrenergic receptor alpha-1. The assay can be described thus: Ability to bind at alpha-1 adrenergic receptor by displacing [3H]WB-4101. Format: protein assay. In short, it runs like this:
as §1

Assay [6] deals with T4, Serotonin 2 (5-HT2) receptor (Rattus norvegicus, UniProt P30994+P08909+P14842). Description: Ability to bind at serotonin 5-hydroxytryptamine 2 receptors of rat cortex by displacing [3H]spiperone.
The target in assay [7] is T2, D(2) dopamine receptor. The assay can be described thus: Ability to bind at Dopamine receptor D2 of rat corpus striatum by displacing [3H]spiperone. In short, it runs like this:
as §1

The target of assay [8] is T3, 5-hydroxytryptamine receptor 1A. The assay can be described thus: Ability to bind at serotonin 5-hydroxytryptamine 1A receptors of rat hippocampus by displacing [3H]8-OH-DPAT. Format: tissue-based. In short, it runs like this: as §1
Assay [9] addresses T4, Serotonin 2 (5-HT2) receptor. Description: Ability to bind at 5-hydroxytryptamine 2 receptor of rat cortex by displacing [3H]spiperone.
Assay [10] concerns Rattus norvegicus. Description: Blockade of apomorphine-induced stereotypy in rats when administered perorally. The conditions noted are these: po. Format: functional.
For assay [11], the target named is Serotonin 1 (5-HT1) receptor (Rattus norvegicus, UniProt P28564+P30940+P19327+P28565). Description: Ability to bind at 5-hydroxytryptamine 1 receptor of rat hippocampus by displacing [3H]5-HT. In kind it is tissue-based. In short, it runs like this:
as §1

For assay [12], the system named is Rattus norvegicus. Description: Blockade of Sidman-avoidance activity in rats when administered perorally. Format: functional. In short, it runs like this: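 Rats trained in once-daily Sidman sessions until stable; non-learners after 3 days replaced. Twelve rats dosed 30 min before session. Each rat compared with mean of its previous three drug-free days by paired t test. Testing continued to minimally effective dose; maximum usually 100 mg/kg. MED is mean over 12 animals.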

The test system of assay [13] is Mus musculus. Description: Blockade of apomorphine-induced climbing in mice when administered perorally; IA Inactive. Format: functional, organism-based. In short, it runs like this: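 Male mice habituated 30 min in individual cages, then dosed orally (distilled H2O or 0.5% Methocel suspension, 10 mL/kg) or vehicle. Apomorphine 1.5 mg/kg sc given 30 min later. Climbing scored at 10, 20, 30 min post-apomorphine. At least five animals per dose, maximum 100 mg/kg.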

The test system of assay [14] is Rattus norvegicus. Description: Induction of catalepsy in rats when administered perorally and maximum dose examined was 4 times the ED50 value established in CAR; Inactive. Format: functional, organism-based.

T2 sequence (P61169 whole entry): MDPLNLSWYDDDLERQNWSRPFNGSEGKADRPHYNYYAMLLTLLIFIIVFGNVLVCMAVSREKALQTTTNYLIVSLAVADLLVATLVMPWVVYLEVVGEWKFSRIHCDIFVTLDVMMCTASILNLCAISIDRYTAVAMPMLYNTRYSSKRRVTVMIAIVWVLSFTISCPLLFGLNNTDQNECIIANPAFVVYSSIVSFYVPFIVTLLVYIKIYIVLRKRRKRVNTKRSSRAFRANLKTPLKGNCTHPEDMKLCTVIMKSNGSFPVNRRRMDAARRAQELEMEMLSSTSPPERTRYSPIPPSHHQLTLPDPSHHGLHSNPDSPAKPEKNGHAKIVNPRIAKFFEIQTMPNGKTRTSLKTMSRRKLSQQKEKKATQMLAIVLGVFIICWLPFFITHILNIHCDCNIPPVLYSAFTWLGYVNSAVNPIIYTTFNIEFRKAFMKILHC

As a reminder, the ED50 is the dose at which the effect has come halfway, by size or by number of responders. As a reminder, the IC50 is the concentration needed to halve the response being measured. The compound `CC1(C)CC(=O)N(CCCCN2CCN(c3nccc4occc34)CC2)C(=O)C1.Cl` had a median effective dose (ED50) in assay [1] of 4.2 mg/kg. The IC50 in assay [2] came to 47 nM; in assay [3], 626 nM; in [4] it was 8.64 nM.
Take `O=C1CSCC(=O)N1CCCCN1CCN(c2nccc3sccc23)CC1`: the IC50 in [5] was 1.1 nM; in [6] it was 6.7 nM; in assay [7], 608 nM; in assay [8], 1.15 nM. The compound also displayed an ED50 in assay [1] of 31.9 mg/kg.
Consider `Cl.O=C1SC2(CCCC2)C(=O)N1CCCCN1CCN(c2nccc3sccc23)CC1`, for which the IC50 in [9] turned out to be 3.9 nM; in [2], 30.5 nM; in assay [11], 8.1 nM; in assay [3] it was 88.3 nM. Moreover, the 50% effective dose (ED50) amounted to 35.2 mg/kg in assay [10] and 11.6 mg/kg in assay [1]. Moreover, the MED50 in assay [12] came to 5 mg/kg.
With `Cl.O=C1SC2(CCCC2)C(=O)N1CCCCN1CCN(c2nccc3sc(Br)cc23)CC1`, the IC50 in [9] was 116 nM; in assay [11], 25.3 nM; in assay [3], 440 nM. The compound further came in with an ED50 in [1] of more than 100 mg/kg.
As for `Cl.O=C1CSCC(=O)N1CCCCN1CCN(c2nccc3occc23)CC1`, it took a dose of 35.8 mg/kg to reach the 50% effect level in [1] (ED50). In assay [7], this compound gave an IC50 of more than 1000 nM.
The corresponding values for `Cl.Cn1ccc2c(N3CCN(CCCCN4C(=O)COCC4=O)CC3)nccc21` are more than 100 mg/kg and more than 1000 nM.
With `Cc1cc2c(N3CCN(CCCC(O)c4ccc(F)cc4)CC3)nccc2o1.Cl` (configuration not stated), the 50% effective dose (ED50) in [1] amounted to 23.2 mg/kg. The compound further had a half-inhibitory concentration (IC50) in assay [8] of 6.2 nM.
`Cl.Cn1ccc2c(N3CCN(CCCCN4C(=O)CC(C)(C)CC4=O)CC3)nccc21` displayed an ED50 in assay [1] of 67.2 mg/kg. The compound also displayed an IC50 in assay [7] of more than 1000 nM.
`Cl.O=C1c2ccccc2S(=O)(=O)N1CCCCN1CCN(c2nccc3sccc23)CC1`: the IC50 in assay [5] came to 1.2 nM; in assay [11], 2.3 nM; in assay [6], 5.7 nM; in [7] it was 320 nM; in assay [8], 0.68 nM. Besides, the 50% effective dose (ED50) in assay [1] is more than 62.5 mg/kg.
With `Cl.O=C1c2ccccc2C(=O)N1CCCCN1CCN(c2nccc3sccc23)CC1`, the half-maximal inhibitory concentration (IC50) was determined as 0.69 nM in assay [5]; 5.3 nM in assay [11]; 2.8 nM in assay [6]; 306 nM in assay [7]; 2.7 nM in assay [8]. Besides, in assay [1], the ED50 came to 38.9 mg/kg.
As for `CC1CC(=O)N(CCCCN2CCN(c3nccc4sccc34)CC2)C(=O)C1.Cl`, the ED50 in assay [10] amounted to 39.5 mg/kg; in [1], 2.9 mg/kg. Besides, in [13], the MED50 result was “inactive”. Moreover, the IC50 in assay [11] worked out at 8.8 nM; in [6], 4.2 nM; in assay [7] it was 663 nM; in [8] it was 1.3 nM. For the same compound, in assay [14], the ED50 result was “inactive”.
In the case of `CC1(C)CC(=O)N(CCCCN2CCN(c3nccc4sc(Br)cc34)CC2)C(=O)C1.Cl`, the IC50 in [5] is 27.2 nM; in assay [11] it was 3.7 nM; in assay [6], 70.9 nM; in assay [7], 228 nM. For the same compound, the 50% effective dose (ED50) in [1] is 65.3 mg/kg.
On to `Cl.O=C1CCCC(=O)N1CCCCN1CCN(c2nccc3sccc23)CC1`, for which the values for the median effective dose (ED50) in assay [10] and in assay [1] were 55.6 mg/kg and 5.4 mg/kg, respectively. The MED50 entry in assay [13] is “inactive”. Also, the IC50 in assay [6] was 19.1 nM; in assay [8], 2.5 nM. The compound also showed an MED in [12] (po) of 20 mg/kg. Moreover, the ED50 entry in [14] was “inactive”.
Consider `Cl.Cn1ccc2c(N3CCN(CCCCN4C(=O)SC5(CCCC5)C4=O)CC3)nccc21`, for which the 50% effect level in assay [1] (ED50) was put at a dose of 59.5 mg/kg. For the same compound, the figures for the half-maximal inhibitory concentration (IC50) in [3] and in assay [4] were 517 nM and 246 nM, respectively.
`Cl.O=C1SC2(CCCC2)C(=O)N1CCCCN1CCN(c2nccc3occc23)CC1` gave an ED50 in assay [1] of 9.2 mg/kg. The half-maximal inhibitory concentration (IC50) is 23.5 nM in [2] and 331 nM in [3].
As to `Cl.OC(CCCN1CCN(c2nccc3occc23)CC1)c1ccc(F)cc1` (configuration not stated), the IC50 in assay [5] came to 23.8 nM; in assay [6], 55.2 nM; in assay [7], 339 nM; in assay [8], 12.4 nM. The same compound displayed a 50% effective dose (ED50) in assay [1] of 3.1 mg/kg.
The compound `Cc1cc2c(N3CCN(CCCCN4C(=O)SC5(CCCC5)C4=O)CC3)nccc2o1.Cl` returned a median effective dose (ED50) in assay [1] of 28.4 mg/kg. The half-maximal inhibitory concentration (IC50) in assay [2] worked out at 27.5 nM; in [3], 751 nM; in assay [4], 2.2 nM.
In the case of `Cc1cc2c(N3CCN(CCCCN4C(=O)CC(C)(C)CC4=O)CC3)nccc2o1.Cl`, the ED50 in [1] was found to be 13.8 mg/kg. Moreover, the figures for the IC50 in [7] and in [8] were 708 nM and 4.9 nM, respectively.
As for `Cc1cc2c(N3CCN(CCCCN4C(=O)SC5(CCCC5)C4=O)CC3)nccc2s1.Cl`, the IC50 was 43.4 nM in [9], 3.6 nM in assay [11] and 279 nM in assay [3]. In addition, in assay [1], the ED50 worked out at 35.4 mg/kg.

Values taken from ChEMBL document CHEMBL1124475, “The thieno[3,2-c]pyridine and furo[3,2-c]pyridine rings: new pharmacophores with potential antipsychotic activity” (J Med Chem, 1989).
